In publication PMC4212002 (Molecular Pharmaceutics, 2014):
Positions of bridges follow the written chain, without caps; N, C: chain ends. Residues, ends and D or L forms follow the SMILES beside them.

Legend:
[1] = test system: integrin αvβ3 (U87MG cells); settings: read-out: U87MG IC50; binding to U87MG cells; ref 22 and 23; cited from earlier work
[2] = test system: integrin αiibβ3; settings: cited from earlier work
[3] = test system: integrin αvβ5; settings: cited from earlier work
[4] = target: integrin αvβ3 (Homo sapiens, UniProt P05106+P06756); settings: cited from earlier work
Sequence of integrin αvβ3 (P06756 31-889): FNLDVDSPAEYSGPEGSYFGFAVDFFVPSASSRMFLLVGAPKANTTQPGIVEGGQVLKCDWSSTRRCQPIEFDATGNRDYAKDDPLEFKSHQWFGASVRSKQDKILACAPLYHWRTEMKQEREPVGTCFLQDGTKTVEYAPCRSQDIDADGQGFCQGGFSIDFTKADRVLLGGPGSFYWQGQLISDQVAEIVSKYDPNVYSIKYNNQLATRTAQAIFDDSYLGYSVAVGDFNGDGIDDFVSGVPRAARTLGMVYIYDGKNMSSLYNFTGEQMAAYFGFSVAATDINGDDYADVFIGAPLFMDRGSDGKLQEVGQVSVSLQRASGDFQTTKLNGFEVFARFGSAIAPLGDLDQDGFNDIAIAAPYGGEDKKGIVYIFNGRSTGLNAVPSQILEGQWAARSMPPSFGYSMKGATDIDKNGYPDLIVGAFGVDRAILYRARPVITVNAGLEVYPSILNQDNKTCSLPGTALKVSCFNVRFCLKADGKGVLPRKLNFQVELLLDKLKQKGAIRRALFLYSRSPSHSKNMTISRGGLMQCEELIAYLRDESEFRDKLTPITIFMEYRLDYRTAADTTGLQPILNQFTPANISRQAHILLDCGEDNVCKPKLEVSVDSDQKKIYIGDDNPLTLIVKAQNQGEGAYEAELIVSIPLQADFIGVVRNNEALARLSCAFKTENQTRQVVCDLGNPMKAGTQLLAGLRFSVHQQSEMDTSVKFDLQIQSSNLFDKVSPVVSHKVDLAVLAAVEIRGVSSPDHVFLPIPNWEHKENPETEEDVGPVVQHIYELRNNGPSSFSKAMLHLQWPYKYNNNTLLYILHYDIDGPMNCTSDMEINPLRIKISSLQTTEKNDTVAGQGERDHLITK
Sequence of integrin αvβ3 (P06756 891-992): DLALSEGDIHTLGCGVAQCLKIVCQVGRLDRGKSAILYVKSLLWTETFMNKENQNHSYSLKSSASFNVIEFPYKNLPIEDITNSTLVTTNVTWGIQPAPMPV
Sequence of integrin αvβ3 (P05106 27-718): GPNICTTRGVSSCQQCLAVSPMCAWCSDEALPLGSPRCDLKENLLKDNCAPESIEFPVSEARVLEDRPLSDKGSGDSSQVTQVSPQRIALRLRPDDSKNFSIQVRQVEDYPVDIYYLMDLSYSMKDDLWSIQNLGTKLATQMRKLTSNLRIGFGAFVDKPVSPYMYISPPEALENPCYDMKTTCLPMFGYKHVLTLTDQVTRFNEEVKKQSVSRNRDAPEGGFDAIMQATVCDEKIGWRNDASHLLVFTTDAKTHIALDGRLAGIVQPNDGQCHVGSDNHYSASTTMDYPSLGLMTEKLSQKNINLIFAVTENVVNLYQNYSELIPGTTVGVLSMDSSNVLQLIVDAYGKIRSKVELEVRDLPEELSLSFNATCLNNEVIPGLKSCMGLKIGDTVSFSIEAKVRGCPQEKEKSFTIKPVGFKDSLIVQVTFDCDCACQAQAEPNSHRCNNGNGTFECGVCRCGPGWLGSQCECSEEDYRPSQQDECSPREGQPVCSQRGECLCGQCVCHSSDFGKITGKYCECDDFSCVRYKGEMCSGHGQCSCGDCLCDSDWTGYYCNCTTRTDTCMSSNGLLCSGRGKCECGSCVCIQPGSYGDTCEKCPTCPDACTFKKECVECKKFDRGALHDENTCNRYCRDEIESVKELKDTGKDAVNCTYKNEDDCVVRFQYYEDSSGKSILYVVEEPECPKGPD

[5] = test system: integrin α5β1; settings: cited from earlier work
[6] = test system: U87MG tumor-bearing mice; experiment: Small animal PET imaging quantification; type: in vivo, mouse; settings: U87MG xenograft mice, within 2 h p.i.
Method in brief: (§1)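 Female nude mice carried s.c. U87MG shoulder xenografts of 0.5–1 cm, n = 4 per group. About 3.7 MBq (100 μCi) of radiotracer was given via tail vein, with or without ~330 μg c(RGDyK) coinjected. Mice were scanned on a small-animal PET at 0.5, 1 and 2 h p.i. under isoflurane (5% induction, 2% maintenance in 100% O2). Images were reconstructed by OSEM 2D and regional uptake quantified as %ID/g.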

[7] = Small animal PET imaging quantification; type: in vivo, mouse; settings: mouse, tumor, iv, 3.7 MBq, total radioactivity
Method in brief: as §1

[8] = In vitro stability in PBS buffer; type: physicochemical; settings: 0.01 M PBS pH 7.4, 1 h, room temperature, 3.7–5.55 MBq, radio-HPLC
Method in brief: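 The radiotracer was reconstituted in PBS and sterile-filtered (0.22 μm) before incubation. After incubation, samples were analysed by radio-HPLC. Percent intact peptide was obtained by quantifying the peaks for intact peptide and for degradation products.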

[9] = test system: U87MG cells; experiment: U87MG cell uptake assay; type: cell-based, human; settings: for cell uptake (% of added radioactivity): 37 kBq/well, mean ± SD, triplicate
Method in brief: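 U87MG cells were grown in high-glucose DMEM with 10% FBS and 1% pen-strep (37 °C, 5% CO2) and trypsinised at 70–80% confluence. Cells (1 × 10^5/well) attached overnight and were PBS-washed, then exposed to 37 kBq radiotracer per well in medium ± 2 μg/well c(RGDyK) at 37 or 4 °C for 15–120 min. Cells were washed, lysed in 1.0 M NaOH and γ-counted as % added activity. Two experiments, triplicate wells.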

[10] = test system: U87MG tumor-bearing mice; experiment: Biodistribution study; type: in vivo, mouse; settings: U87MG xenograft nude mice, i.v., 2.5 h p.i., mean ± SD n = 4
Method in brief: (§2)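 Female athymic nude mice bore s.c. right-shoulder xenografts (~1 × 10^7 U87MG cells in 100 μL PBS, grown 2–3 weeks to 0.5–1 cm). The radiofluorinated peptide (1.85–3.7 MBq) was given via tail vein; mice were killed 0.5–2.5 h p.i. Tissues were weighed and γ-counted and expressed as %ID/g, n = 4 per group. A blocking group was coinjected with 330 μg c(RGDyK) and examined at 2.5 h.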

[11] = Biodistribution study; type: in vivo, mouse; settings: nude, mouse, iv, total radioactivity
Method in brief: as §2

For `CSCC[C@@H]1NC(=O)[C@H](CC(=O)O)NC(=O)CNC(=O)[C@H](CCCNC(=N)N)NC(=O)[C@H](C)NC(=O)[C@H](CCC(=O)O)NC(=O)[C@H](CCCNC(=N)N)NC(=O)[C@@H]2CSSC[C@@H]3NC(=O)[C@H](CO)NC(=O)[C@H]([C@@H](C)O)NC(=O)[C@@H]4CCCN4C(=O)[C@H](C)NC(=O)[C@H](Cc4c[nH]c5ccccc45)NC(=O)[C@H](CC(=O)O)NC(=O)CNC(=O)[C@H](CCCNC(=N)N)NC(=O)CNC(=O)[C@H](CCC(N)=O)NC(=O)[C@@H]4CCCN4C(=O)[C@@H](NC(=O)CN)CSSC[C@H](NC(=O)CNC(=O)[C@H](C)NC(=O)[C@H](CC(C)C)NC(=O)[C@H](CSSC[C@@H](C(=O)NCC(N)=O)NC(=O)[C@H]([C@@H](C)O)NC(=O)[C@H](CCCNC(=N)N)NC(=O)[C@@H]4CCCN4C1=O)NC(=O)[C@H](CC(=O)O)NC(=O)[C@H](CO)NC(=O)[C@H](CC(=O)O)NC(=O)[C@H](CCC(N)=O)NC(=O)[C@H](CO)NC3=O)C(=O)N[C@@H](C(C)C)C(=O)N2` [3-4A] (H-GCPQGRGDWAPTSCSQDSDCLAGCVCREARGDMPRTCG-NH2; disulfide 2-24, 14-26, 20-37; C-terminus assumed), the IC50 [1] is given as 5 ± 2 nM, the “binding affinity for integrin αiibβ3” value [2] is given as “lower affinity” and the “binding affinity to integrin αvβ5” value [3] is given as “high binding affinity”. For the same molecule, the “binding affinity to integrin αvβ3” value [4] was “high binding affinity” and the “binding affinity for integrin α5β1” value [5] was “lower affinity”.
In the case of `CSCC[C@@H]1NC(=O)[C@H](CC(=O)O)NC(=O)CNC(=O)[C@H](CCCNC(=N)N)NC(=O)[C@H](C)NC(=O)[C@H](CCC(=O)O)NC(=O)[C@H](CCCNC(=N)N)NC(=O)[C@@H]2CSSC[C@@H]3NC(=O)[C@H](CO)NC(=O)[C@H]([C@@H](C)O)NC(=O)[C@@H]4CCCN4C(=O)[C@H](C)NC(=O)[C@H](Cc4c[nH]c5ccccc45)NC(=O)[C@H](CC(=O)O)NC(=O)CNC(=O)[C@H](CCCNC(=N)N)NC(=O)CNC(=O)[C@H](CCC(N)=O)NC(=O)[C@@H]4CCCN4C(=O)[C@@H](NC(=O)CNC(=O)C(C)F)CSSC[C@H](NC(=O)CNC(=O)[C@H](C)NC(=O)[C@H](CC(C)C)NC(=O)[C@H](CSSC[C@@H](C(=O)NCC(N)=O)NC(=O)[C@H]([C@@H](C)O)NC(=O)[C@H](CCCNC(=N)N)NC(=O)[C@@H]4CCCN4C1=O)NC(=O)[C@H](CC(=O)O)NC(=O)[C@H](CO)NC(=O)[C@H](CC(=O)O)NC(=O)[C@H](CCC(N)=O)NC(=O)[C@H](CO)NC3=O)C(=O)N[C@@H](C(C)C)C(=O)N2` (stereo partly shown) [^18F-FP–3-4A], the “in vivo defluorination (bone uptake on PET)” value [6] is reported as “no observable defluorination”, the tissue uptake at 0.5 h [7] is reported as 3.87 ± 0.66 %ID/g and the “intact probe after incubation in PBS” value [8] is reported as “completely intact”. For the same molecule, the “accumulation in cells at 37 °C compared to 4 °C” value [9] was 2–3 fold, the “inhibition of cell uptake by excess c(RGDyK)” value ([9]; 4 °C, 1 h, 2 μg/well c(RGDyK)) was 31.82% and the “cell uptake (% of added radioactivity)” value ([9]; 4 °C, 15 min) was 0.32 ± 0.02%. The “cell uptake (% of added radioactivity)” value ([9]; 4 °C, 30 min) was 0.41 ± 0.11%, the “cell uptake (% of added radioactivity)” value ([9]; 4 °C, 60 min) was 0.44 ± 0.05% and the “cell uptake (% of added radioactivity)” value ([9]; 4 °C, 120 min) was 0.51 ± 0.04%. For the same molecule, the “cell uptake (% of added radioactivity)” value ([9]; 37 °C, 15 min) was 0.71 ± 0.07%, the “cell uptake (% of added radioactivity)” value ([9]; 37 °C, 30 min) was 0.90 ± 0.04% and the “cell uptake (% of added radioactivity)” value ([9]; 37 °C, 60 min) was 1.44 ± 0.04%. The “cell uptake (% of added radioactivity)” value ([9]; 37 °C, 120 min) was 1.50 ± 0.07%, the liver uptake [10] was 0.29 % ID/g and the tissue to tissue ratio at 0.5 h ([11]; tumor and blood) was 5.94 ± 0.94. For the same molecule, the tissue to tissue ratio at 1 h ([11]; tumor and blood) was 4.39 ± 0.82, the tissue to tissue ratio at 2.5 h ([11]; tumor and blood) was 3.12 ± 0.55 and the tissue to tissue ratio at 0.5 h ([11]; tumor and kidney) was 0.57 ± 0.19. The tissue to tissue ratio at 1 h ([11]; tumor and kidney) was 0.6 ± 0.12, the tissue to tissue ratio at 2.5 h ([11]; tumor and kidney) was 0.72 ± 0.15 and the tissue to tissue ratio at 0.5 h ([11]; tumor and liver) was 5.55 ± 0.63. The tissue to tissue ratio at 1 h ([11]; tumor and liver) was 5.69 ± 0.88, the tissue to tissue ratio at 2.5 h ([11]; tumor and liver) was 3.15 ± 0.74 and the tissue to tissue ratio at 0.5 h ([11]; tumor and lung) was 2.22 ± 0.45. The tissue to tissue ratio at 1 h ([11]; tumor and lung) was 1.44 ± 0.31, the tissue to tissue ratio at 2.5 h ([11]; tumor and lung) was 1.64 ± 0.01 and the tissue to tissue ratio at 0.5 h ([11]; tumor and muscle) was 10.8 ± 1.52. It also gave a tissue to tissue ratio at 1 h ([11]; tumor and muscle) of 10.1 ± 1.22, a tissue to tissue ratio at 2.5 h ([11]; tumor and muscle) of 3.47 ± 0.07 and a tissue to tissue ratio at 0.5 h ([11]; tumor and pancreas) of 12 ± 1.94. For the same molecule, the tissue to tissue ratio at 1 h ([11]; tumor and pancreas) was 6.06 ± 0.54, the tissue to tissue ratio at 2.5 h ([11]; tumor and pancreas) was 3.96 ± 1.24 and the tissue to tissue ratio at 0.5 h ([11]; tumor and spleen) was 4.28 ± 0.4. The tissue to tissue ratio at 1 h ([11]; tumor and spleen) was 2.63 ± 0.32 and the tissue to tissue ratio at 2.5 h ([11]; tumor and spleen) was 1.83 ± 0.16.
